Activity calls are given as the source filed them. The calls are words filed in the database; no cut-off is given here.
Columns and labels:
[1] = target: T1, Alpha-1A adrenergic receptor (Homo sapiens, UniProt P35348); test: Agonist activity at human alpha1A-adrenergic receptor expressed in HEK293 cells assessed as calcium flux by fluorescence assay; format: functional, cell-based
T1 sequence (P35348 whole entry): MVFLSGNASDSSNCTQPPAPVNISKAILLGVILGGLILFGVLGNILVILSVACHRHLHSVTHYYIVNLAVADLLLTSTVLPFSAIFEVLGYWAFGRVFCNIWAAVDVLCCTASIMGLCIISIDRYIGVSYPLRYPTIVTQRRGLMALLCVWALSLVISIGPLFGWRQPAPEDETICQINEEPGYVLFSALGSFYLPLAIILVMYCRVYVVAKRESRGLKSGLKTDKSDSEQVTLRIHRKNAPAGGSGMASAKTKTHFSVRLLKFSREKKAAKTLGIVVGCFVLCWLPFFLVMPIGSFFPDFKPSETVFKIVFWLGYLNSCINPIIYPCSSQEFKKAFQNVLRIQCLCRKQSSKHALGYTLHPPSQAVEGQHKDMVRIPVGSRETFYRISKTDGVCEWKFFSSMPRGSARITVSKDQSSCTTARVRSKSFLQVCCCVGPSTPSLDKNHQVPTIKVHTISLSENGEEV

[2] = target: T2, Alpha-1A adrenergic receptor (Homo sapiens) (UniProt P35348); test: Intrinsic activity at human alpha1A-adrenergic receptor expressed in HEK293 cells assessed as calcium flux by fluorescence assay relative to norepinephrine; format: functional, cell-based
T2 sequence (whole entry): T1 sequence (P35348 whole entry)

[3] = target: T3, Beta-3 adrenergic receptor (Homo sapiens, UniProt P13945); test: Agonist activity at human recombinant beta3-adrenergic receptor expressed in CHO cells assessed as increase of cAMP level after 30 mins; format: functional, cell-based
Target sequence in this assay (P13945 whole entry): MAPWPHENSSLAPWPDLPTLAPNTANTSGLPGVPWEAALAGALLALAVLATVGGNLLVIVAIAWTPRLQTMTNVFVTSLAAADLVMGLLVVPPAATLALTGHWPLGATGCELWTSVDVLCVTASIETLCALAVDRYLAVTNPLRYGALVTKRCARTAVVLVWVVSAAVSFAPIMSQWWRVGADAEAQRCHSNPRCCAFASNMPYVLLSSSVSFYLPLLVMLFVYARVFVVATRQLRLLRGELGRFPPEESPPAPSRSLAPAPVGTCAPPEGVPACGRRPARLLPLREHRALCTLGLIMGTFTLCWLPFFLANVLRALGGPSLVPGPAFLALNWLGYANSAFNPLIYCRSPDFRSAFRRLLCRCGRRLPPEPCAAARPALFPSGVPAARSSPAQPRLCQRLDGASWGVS

Homo sapiens = organism: Homo sapiens; test: Selectivity ratio of EC50 for human alpha1A-adrenergic receptor to EC50 for human beta3-adrenergic receptor
[4] = target: T3, Beta-3 adrenergic receptor; test: Intrinsic activity at human beta3-adrenergic receptor expressed in CHO cells assessed as increase of cAMP level after 30 mins relative to isoproterenol; format: functional, cell-based
Outline: (§1)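 Stably transfected CHO cells expressing human β1, β2 or β3 or marmoset β3 receptor were grown in Ham's F-12 with 10% FBS and geneticin, seeded at 2×10⁴ cells/well and grown about 20 h. Cells spent 15 min serum-free, then 30 min with compound in medium containing HEPES and isobutylmethylxanthine. Lysate cAMP was measured by kit. […] EC50 is the half-maximal concentration for each compound.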
Target sequence in this assay (P13945 whole entry, looked up): as the sequence (P13945 whole entry) above

Rattus norvegicus [5] = test: Cardiotoxicity in anesthetized Sprague-Dawley rat assessed as increase in heart rate at 3 mg/kg, iv measured for 30 mins relative to control; format: toxicity, organism-based; settings: in vivo, 0.5 h
Outline: (§2)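 Male Sprague-Dawley rats (200-300 g) were anesthetized with sodium pentobarbital (50 mg/kg i.p. plus 25 mg/kg s.c.). The compound was injected via the cannulated left femoral vein once BP and HR were stable, and HR and MBP were recorded for 30 min. Results are the maximum % increase or decrease from baseline, as mean ± SEM. Where given, silodosin (0.01 mg/kg iv) preceded the compound.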

Rattus norvegicus [6] = test: Cardiotoxicity in anesthetized Sprague-Dawley rat assessed as decrease in heart rate at 3 mg/kg, iv measured for 30 mins relative to control; format: toxicity, organism-based; parameters: scale not given: the % may be the effect or the level left; settings: in vivo, 0.5 h; outline: as §2
[7] = target: Beta-2 adrenergic receptor (Homo sapiens, UniProt P07550); test: Agonist activity at human beta2-adrenergic receptor expressed in CHO cells assessed as increase of cAMP level after 30 mins; format: functional, cell-based; outline: as §1
Rattus norvegicus [8] = test: Cardiotoxicity in anesthetized Sprague-Dawley rat assessed as increase in mean blood pressure at 3 mg/kg, iv measured for 30 mins relative to control; format: toxicity, organism-based; settings: in vivo, 0.5 h; outline: as §2
Rattus norvegicus [9] = test: Cardiotoxicity in anesthetized Sprague-Dawley rat assessed as decrease in mean blood pressure at 3 mg/kg, iv measured for 30 mins relative to control; format: toxicity, organism-based; parameters: scale not given: the % may be the effect or the level left; settings: in vivo, 0.5 h; outline: as §2
[10] = target: Beta-1 adrenergic receptor (Homo sapiens, UniProt P08588); test: Agonist activity at human beta1-adrenergic receptor expressed in CHO cells assessed as increase of cAMP level after 30 mins; format: functional, cell-based; outline: as §1
Callithrix jacchus [11] = organism: Callithrix jacchus; test: Agonist activity at beta3-adrenergic receptor in isolated marmoset urinary bladder smooth muscle assessed as reduction of KCl-induced muscle contraction; format: tissue-based
Outline: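 Marmosets anesthetized with ketamine hydrochloride (15 mg/kg, i.m.) and exsanguinated. Bladder body strips (about 10-15 mm × 2-5 mm) were held in Krebs-Henseleit gassed with 95% O2/5% CO2 at 37 °C under 1 g resting tension and equilibrated over 30 min. Tension was recorded isometrically. After the top concentration, papaverine (final 10⁻⁴ mol/L) set each strip's maximum relaxation.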

[12] = Agonist activity at marmoset beta3-adrenergic receptor; parameters: species or system Callithrix jacchus; outline: as §1
[13] = target: Beta-3 adrenergic receptor (Rattus norvegicus, UniProt P26255); test: Agonist activity at rat beta3-adrenergic receptor
Callithrix jacchus [14] = organism: Callithrix jacchus; test: Agonist activity at marmoset beta3-adrenergic receptor relative to isoproterenol; outline: as §1
[15] = target: Beta-3 adrenergic receptor (Rattus norvegicus) (UniProt P26255); test: Intrinsic activity at rat beta3-adrenergic receptor relative to isoproterenol
Beta-3 adrenergic receptor (Rattus norvegicus), sequence (P26255 whole entry): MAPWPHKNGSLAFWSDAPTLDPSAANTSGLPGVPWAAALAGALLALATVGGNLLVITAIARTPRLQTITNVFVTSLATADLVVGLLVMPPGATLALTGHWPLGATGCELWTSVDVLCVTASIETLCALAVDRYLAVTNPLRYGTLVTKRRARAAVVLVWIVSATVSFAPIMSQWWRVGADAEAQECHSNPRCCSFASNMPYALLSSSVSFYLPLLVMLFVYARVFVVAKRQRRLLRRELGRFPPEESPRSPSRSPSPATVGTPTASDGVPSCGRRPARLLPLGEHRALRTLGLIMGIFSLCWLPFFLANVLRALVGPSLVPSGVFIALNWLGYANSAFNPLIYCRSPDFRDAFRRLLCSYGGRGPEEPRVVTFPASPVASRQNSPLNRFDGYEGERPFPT

Beta-1 adrenergic receptor, sequence (P08588 whole entry): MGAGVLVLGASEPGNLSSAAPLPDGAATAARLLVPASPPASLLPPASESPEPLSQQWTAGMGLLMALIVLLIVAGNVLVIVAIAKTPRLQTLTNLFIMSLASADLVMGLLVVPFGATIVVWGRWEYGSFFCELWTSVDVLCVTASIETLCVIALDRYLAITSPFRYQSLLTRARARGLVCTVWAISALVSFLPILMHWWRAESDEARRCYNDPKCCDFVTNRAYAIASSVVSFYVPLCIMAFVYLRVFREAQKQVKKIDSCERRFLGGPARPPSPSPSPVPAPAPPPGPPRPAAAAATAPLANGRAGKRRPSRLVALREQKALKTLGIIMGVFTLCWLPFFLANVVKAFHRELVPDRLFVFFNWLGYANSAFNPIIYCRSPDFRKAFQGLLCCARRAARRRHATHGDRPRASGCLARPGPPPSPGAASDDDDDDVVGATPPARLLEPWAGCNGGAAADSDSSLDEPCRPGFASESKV
Beta-2 adrenergic receptor, sequence (P07550 whole entry): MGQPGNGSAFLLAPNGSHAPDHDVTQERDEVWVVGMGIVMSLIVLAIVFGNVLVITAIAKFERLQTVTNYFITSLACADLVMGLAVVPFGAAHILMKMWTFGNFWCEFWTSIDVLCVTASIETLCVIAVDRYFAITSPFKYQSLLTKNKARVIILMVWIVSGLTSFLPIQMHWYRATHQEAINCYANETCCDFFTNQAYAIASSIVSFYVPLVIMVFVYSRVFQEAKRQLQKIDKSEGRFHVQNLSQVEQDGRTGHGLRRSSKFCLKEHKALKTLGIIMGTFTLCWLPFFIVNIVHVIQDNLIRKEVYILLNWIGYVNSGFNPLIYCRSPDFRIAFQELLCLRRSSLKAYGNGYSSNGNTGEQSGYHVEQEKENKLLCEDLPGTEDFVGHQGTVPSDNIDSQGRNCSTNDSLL
Beta-3 adrenergic receptor (Rattus norvegicus, UniProt P26255), sequence (P26255 whole entry): as the sequence (P26255 whole entry) above

SMILES | EC50 [1] | Intrinsic activity [2] | EC50 [3] | Ratio EC50 (Homo sapiens) | Intrinsic activity [4] | Activity (Rattus norvegicus [5]) | Activity (Rattus norvegicus [6]) | EC50 [7] | Activity (Rattus norvegicus [8]) | Activity (Rattus norvegicus [9]) | EC50 [10] | Activity (Callithrix jacchus [11]) | EC50 [12] | EC50 [13] | Intrinsic activity (Callithrix jacchus [14]) | Intrinsic activity [15]
CS(=O)(=O)Nc1cccc([C@@H](O)CNCCOc2ccc3c(Cl)n[nH]c3c2)c1 | 61 nM | 91% | 43 nM | 1.4 | 89% | – | – | – | – | – | – | – | – | – | – | –
CS(=O)(=O)Nc1cccc([C@@H](O)CNCCOc2ccc3c(C4CC4)n[nH]c3c2)c1 | 1550 nM | 19% | 17 nM | 91 | 72% | 5.7% | 3.3% | > 10000 nM | 2.7% | 11% | > 10000 nM | – | – | – | – | –
CS(=O)(=O)Nc1cccc([C@@H](O)CNCCOc2ccc3c(C4CCC4)n[nH]c3c2)c1 | > 10000 nM | 4% | 66 nM | > 151 | 68% | – | – | – | – | – | – | – | – | – | – | –
CS(=O)(=O)Nc1cccc([C@@H](O)CNCCOc2ccc3c(CO)n[nH]c3c2)c1 | 33 nM | – | 111 nM | – | – | – | – | – | – | – | – | – | – | – | – | –
CC(C)c1n[nH]c2cc(OCCNC[C@H](O)c3cccc(NS(C)(=O)=O)c3)ccc12 | > 10000 nM | 9.1% | 13 nM | > 769 | 69% | 3.3% | 1.8% | > 10000 nM | 4.7% | 7.6% | > 10000 nM | Active | 15 nM | 535 nM | 75% | 95%
CCOc1n[nH]c2cc(OCCNC[C@H](O)c3cccc(NS(C)(=O)=O)c3)ccc12 | 277 nM | 59% | 71 nM | 3.9 | 69% | – | – | – | – | – | – | – | – | – | – | –
Nc1nc(CC(=O)Nc2ccc(CCNC[C@H](O)c3ccccc3)cc2)cs1 [MIRABEGRON] | – | – | – | – | – | 10% | – | – | 3.5% | 38.3% | – | – | – | – | – | –
CC(C)(C)c1n[nH]c2cc(OCCNC[C@H](O)c3cccc(NS(C)(=O)=O)c3)ccc12 | > 10000 nM | 19% | 338 nM | > 30 | 62% | – | – | – | – | – | – | – | – | – | – | –
CCc1n[nH]c2cc(OCCNC[C@H](O)c3cccc(NS(C)(=O)=O)c3)ccc12 | – | 31% | 14 nM | 61 | 78% | 9.6% | 1.6% | > 10000 nM | 3.1% | 10.8% | > 10000 nM | – | – | – | – | –
CS(=O)(=O)Nc1cccc([C@@H](O)CNCCOc2ccc3c(-c4ccccc4)n[nH]c3c2)c1 | > 10000 nM | 6% | > 10000 nM | – | 29% | – | – | – | – | – | – | – | – | – | – | –
COc1n[nH]c2cc(OCCNC[C@H](O)c3cccc(NS(C)(=O)=O)c3)ccc12 | 252 nM | 60% | 40 nM | 6.3 | 70% | – | – | – | – | – | – | – | – | – | – | –
CS(=O)(=O)Nc1cccc([C@@H](O)CNCCOc2ccc3c(C(F)(F)F)n[nH]c3c2)c1 | 812 nM | 31% | 64 nM | 13 | 86% | – | – | – | – | – | – | – | – | – | – | –

Source: ChEMBL document CHEMBL3600378 (J Med Chem, 2015)
